Results published in ChEMBL document CHEMBL4041513, “In silico identification, design and synthesis of novel piperazine-based antiviral agents targeting the hepatitis C virus helicase” (Eur J Med Chem, 2017).
Active and inactive are the calls of the source. The calls are words filed in the database; no cut-off is given here.

Columns and labels:
Hepatitis C virus = assay: Antiviral activity against HCV genotype 1b infected in human HuH5.2 cells with persistent I389luc-ubi-neo/NS3-3'/5.1 replicon after 72 hrs by luciferase reporter gene assay; format: functional, cell-based, Hepacivirus hominis; conditions: Huh-5-2, 72 h
Outline: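 Huh 5-2 cells carrying the genotype 1b I389luc-ubi-neo/NS3-3'/5.1 replicon were seeded at 6 500 cells/well in Geneticin-free DMEM/10% FCS and left overnight. Compounds from DMSO stocks were added in a four-step 1-to-5 series for the first screen or an eight-step 1-to-2 series for dose-response curves, then 72 h at 37 °C. Luciferase luminescence after lysis, as % of untreated controls, gave EC50; mean of ≥2 experiments.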

[1] = Cytotoxicity against human HuH5.2 cells assessed as reduction in cell viability after 72 hrs by MTS assay; format: cell-based, Huh-5-2
Outline: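 Huh 5-2 cells carrying the genotype 1b I389luc-ubi-neo/NS3-3'/5.1 replicon were seeded at 6 500 cells/well in medium without Geneticin one day ahead. Compounds (DMSO stock) were added as 1:5 four-step or 1:2 eight-step dilutions for 72 h at 37 °C.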

[2] = Selectivity index, ratio of CC50 for human HuH5.2 cells to EC50 for HCV genotype 1b infected in human HuH5.2 cells with persistent I389luc-ubi-neo/NS3-3'/5.1 replicon
[3] = Inhibition of HCV NS3 helicase DNA unwinding activity using fluorescent DNA substrate by molecular beacon assay; set-up: species or system Hepacivirus hominis
Outline: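 Molecular beacon unwinding reaction: 25 mM MOPS pH 6.5, 1.25 mM MgCl2, 5% DMSO, 5 µg/ml BSA, 0.01% Tween20, 0.05 mM DTT, 5 nM fluorescent DNA substrate, 12.5 nM NS3h, 1 mM ATP. Duplicate two-fold dilutions spanned 1 mM to 0.78 µM. Data normalised to no-inhibitor and no-enzyme controls; IC50 from variable-slope Hill fit.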

[4] = Inhibition of DNA oligonucleotide binding to HCV NS3 helicase; set-up: species or system Hepacivirus hominis
Outline: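 Compounds run in duplicate two-fold series from 1 mM to 0.78 µM; normalised to no-inhibitor and no-enzyme controls; IC50 by variable Hill-slope dose-response fit.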

[5] = Inhibition of HCV NS3 helicase ATP hydrolysis activity in presence of poly(U) RNA; set-up: species or system Hepacivirus hominis
Outline: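 ATPase run with RNA: 25 mM MOPS pH 6.5, 1.25 mM MgCl2, 15 µM poly(U), 6 nM NS3h, 5 µg/mL BSA, 0.001% Tween 20. Duplicate two-fold compound series from 1 mM to 0.78 µM; normalised to no-inhibitor and no-enzyme controls; IC50 from variable Hill-slope fit. A separate poly(U) titration gave K_RNA, fit assuming unchanged Vmax.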

Hepacivirus hominis [6] = assay: Inhibition of HCV NS3 helicase ATP hydrolysis activity at 1 mM in absence of poly(U) RNA
[7] = Binding affinity to HCV genotype 2A JFH1 protease domain truncated NS3 helicase by fluorescence assay; set-up: species or system Hepatitis C virus JFH-1
Outline: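 Intrinsic tryptophan fluorescence titration (ex 280 nm, em 340 nm) of NS3h, the JFH1 genotype 2a NS3 helicase domain without protease, at 100 nM, with compound alone as reference. Intensities corrected for dilution and inner-filter effects, then globally fit to a quadratic binding equation for Kd.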

Hepacivirus hominis [8] = assay: Selectivity ratio of inhibition of DNA oligonucleotide binding to HCV NS3 helicase to inhibition of HCV NS3 helicase ATP hydrolysis activity

SMILES	EC50 (Hepatitis C virus) [µM]	CC50 at 72 h [1] [µM]	Ratio CC50/EC50 [2]	IC50 [3] [µM]	IC50 [4] [µM]	IC50 [5] [µM]	EC90 (Hepatitis C virus) [µM]	inhibition (Hepacivirus hominis [6])	Kd [7] [µM]	Selectivity ratio (Hepacivirus hominis [8])
CC(C)(C)c1ccc(S(=O)(=O)NCCCN2CCN(C(=O)CCNS(=O)(=O)c3ccc(C(C)(C)C)cc3)CC2)cc1	3.84	20.8	5.4	> 1000	–	–	–	–	–	–
CCOC(=O)c1ccc(S(=O)(=O)NCCCN2CCN(CCCNS(=O)(=O)c3ccc(C(=O)OCC)cc3)CC2)cc1	56.2	> 160	>2.8	> 1000	–	–	–	–	–	–
O=C(CCNS(=O)(=O)c1ccc(Cl)cc1)N1CCN(C(=O)CCNS(=O)(=O)c2ccc(Cl)cc2)CC1	–	> 86.6	–	> 1000	> 1000	> 1000	–	–	–	–
CC(C)(C)c1ccc(S(=O)(=O)NCCCN2CCN(CCCNS(=O)(=O)c3ccc(Cl)cc3)CC2)cc1	2.21	8.77	4	310	–	–	4.96	–	–	–
O=S(=O)(NCCCN1CCN(CCCNS(=O)(=O)c2ccc(-c3ccccc3)cc2)CC1)c1ccccc1	4	14	3.5	> 1000	–	–	–	–	–	–
CC(C)(C)c1ccc(S(=O)(=O)NCCCN2CCN(CCNS(=O)(=O)c3ccc(C(C)(C)C)cc3)CC2)cc1	1.7	5.21	3.1	170	–	–	–	–	–	–
O=S(=O)(NCCCN1CCN(CCCNS(=O)(=O)c2ccc3ccccc3c2)CC1)c1ccc2ccccc2c1	4.9	49.9	10	460	–	–	–	–	–	–
CC(C)(C)c1ccc(S(=O)(=O)NCCCN2CCN(CCCNS(=O)(=O)c3ccc(-c4ccccc4)cc3)CC2)cc1	1.3	4.78	3.7	90	200	21	3.05	inactive	0.57	10
O=S(=O)(NCCCN1CCN(CCCNS(=O)(=O)c2ccc(-c3ccccc3)cc2)CC1)c1ccc(-c2ccccc2)cc1	1.2	4.9	3.9	630	–	–	–	–	–	–
O=S(=O)(NCCCCN1CCN(CCCCNS(=O)(=O)c2ccc(Cl)cc2)CC1)c1ccc(Cl)cc1	66.7	> 173	>2.5	790	–	–	164	–	–	–
CC(C)(C)c1ccc(S(=O)(=O)NCCCN2CCN(CCCNS(=O)(=O)c3ccc(C(C)(C)C)cc3)CC2)cc1	8.7	97.2	11.2	310	> 1000	590	42.9	–	–	–
O=S(=O)(NCCCN1CCN(CCCNS(=O)(=O)c2ccc(C(F)(F)F)cc2)CC1)c1ccc(C(F)(F)F)cc1	6.5	> 162	>25	> 1000	–	–	–	–	–	–
O=S(=O)(NCCCN1CCN(CCCNS(=O)(=O)c2ccc(Cl)cc2)CC1)c1ccc(Cl)cc1	13 to 13.8	> 182	>13.2 - 14	> 1000	> 1000	> 1000	–	–	–	–
O=S(=O)(NCCN1CCN(CCNS(=O)(=O)c2ccc(Cl)cc2)CC1)c1ccc(Cl)cc1	> 95.9	> 95.9	–	250	–	–	–	–	–	–
O=S(=O)(NCCN1CCN(CCNS(=O)(=O)c2ccc3ccccc3c2)CC1)c1ccc2ccccc2c1	10.6	> 90.5	>8.5	690	–	–	–	–	–	–
O=C(CCNS(=O)(=O)c1ccc(-c2ccccc2)cc1)N1CCN(CCCNS(=O)(=O)c2ccc(-c3ccccc3)cc2)CC1	3.03	66.9	22.1	> 1000	–	–	–	–	–	–
CC(C)(C)c1ccc(S(=O)(=O)NCCCN2CCN(CCCNS(=O)(=O)c3ccc(C(F)(F)F)cc3)CC2)cc1	6.62	28.7	4.3	> 1000	–	–	13.8	–	–	–
O=S(=O)(NCCCN1CCN(CCCNS(=O)(=O)c2cccc3cccnc23)CC1)c1cccc2cccnc12	42.5	> 172	>4	> 1000	–	–	> 172	–	–	–
O=C(CCNS(=O)(=O)c1ccc(Cl)cc1)N1CCN(CCCNS(=O)(=O)c2ccc(Cl)cc2)CC1	9.32	69.1	7.4	> 1000	–	–	25.9	–	–	–
